Bioassay records from PubChem.
MrgX1 antag = antagonists of human MrgX1 receptor, primary screen, HEK293 cells, Fluo-4 calcium flux | BAM8-22 antagonism; active compounds read low | B-score at 10 µM | actives 1.3% (n = 310,000) | AID 588676, 2011;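 active means calcium-response B-score plate-corrected more than 3 library SD below zero, starting fluorescence within 5 deviations, no agonist response on first addition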;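 further: peak minus trough fluorescence over baseline after final BAM8-22 challenge near maximal dose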
Target sequence (Q96LB2 whole entry, looked up): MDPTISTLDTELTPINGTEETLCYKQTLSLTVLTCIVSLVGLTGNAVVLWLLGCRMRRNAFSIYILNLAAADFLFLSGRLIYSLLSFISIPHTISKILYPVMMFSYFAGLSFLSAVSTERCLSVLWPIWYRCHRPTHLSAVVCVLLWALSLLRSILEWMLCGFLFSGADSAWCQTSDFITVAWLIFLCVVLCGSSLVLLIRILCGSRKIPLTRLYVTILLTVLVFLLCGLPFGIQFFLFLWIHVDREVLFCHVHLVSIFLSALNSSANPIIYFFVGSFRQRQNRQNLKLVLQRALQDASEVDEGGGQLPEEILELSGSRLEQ
RGS4 pot = RGS4 potentiators or activators, primary screen, cell-based, HEK293 M3R inducible RGS4, calcium flux | carbachol calcium flux Fluo4; active compounds read low | B-score at 10 µM | actives 0.92% (n = 310,000) | AID 463111, 2010;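 active means B-score of the integrated calcium signal more than 4 SD below the library mean, with starting fluorescence not abnormally high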;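 further: negative B-score means reduced calcium response which marks RGS4 activation or potentiation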
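test system = M3R-expressing HEK293 line, RGS4 induced by doxycycline | probe or stimulus = carbachol at ECmax as muscarinic agonist stimulus | timing = dye loading 30 min 37 °C, buffer rest 30 min RT | signal = calcium dye Fluo4 fluorescence | evaluation = B score from integrated fluorescence ratio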
MrgX1 ag = agonists of human MrgX1 receptor, primary screen, HEK293 cells, Fluo-4 calcium flux; Mas-related G-protein coupled receptor member X1 (Homo sapiens), Q96LB2; Fluo-4 calcium fluorescence, agonist mode; active compounds read high; B-score at 10 µM; actives 0.44% (n = 310,000); AID 588627, 2011;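 active means calcium response B-score plate-corrected fluorescence ratio at least 3 library SD, with starting fluorescence B-score inside 5 SD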
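Material: MrgX1-expressing HEK293 cells; input: 15,000 cells per well; doses: test compound given as first of three sequential additions; schedule: overnight plating before 1 h dye loading; technique: Fluo-4 NW calcium-flux fluorescence, kinetic read; evaluation: baseline-normalised fluorescence change ratio, B-scored; control set: plate-wise positive and negative controls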
MrgX1 allo act = positive allosteric modulators of MrgX1, primary screen, HEK293 cells, Fluo-4 calcium flux. AID 588675, 2011. B-score at 10 µM. FDSS; active compounds read high. actives 0.63% (n = 310,000);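 active means plate-corrected calcium response at least 3 library SD above typical, normal starting fluorescence, not activating the receptor alone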;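 further: compound read alongside a low EC10 to EC30 dose of BAM8-22 agonist; peak minus trough fluorescence over baseline measured at the second addition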
RGS4 block = RGS4 inhibitors, primary screen, cell-based, HEK293 M3R inducible RGS4, calcium flux | Fluo-4 calcium flux; active compounds read high; triggered by carbachol at its EC20 | B-score at 10 µM | actives 0.45% (n = 310,000);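 active means B-score, a plate-corrected calcium signal, over three deviations above library mean, with baseline fluorescence within five deviations of library mean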;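 further: RGS4 expression induced by doxycycline in cells with stable M3 receptor; B-score is computed from the integrated fluorescence ratio over baseline after carbachol; higher B-score means a larger calcium signal and so more RGS4 inhibition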
Target sequence (P49798 whole entry, looked up): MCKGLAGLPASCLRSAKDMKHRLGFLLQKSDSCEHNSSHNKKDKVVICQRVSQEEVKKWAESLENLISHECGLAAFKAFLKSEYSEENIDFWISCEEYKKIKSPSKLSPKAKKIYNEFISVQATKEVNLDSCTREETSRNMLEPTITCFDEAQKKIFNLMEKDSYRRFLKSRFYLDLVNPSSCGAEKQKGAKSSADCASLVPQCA
RGS4 inh valid = enhanced carbachol calcium response, M3R/RGS4 cells, RGS4 inhibitor project, cell-based, validation screen, HEK293 M3R/RGS4, calcium flux | shares compounds with RGS4 block | carbachol calcium Fluo-4 fluorescence; carbachol added at its EC20; 0 = buffer wells, 100 = carbachol control | calcium response, % at 10 µM | actives 65% (n = 1,700);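 active means duplicate-averaged calcium response above the buffer-only control mean plus 5 SD of those controls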;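 further: integrated fluorescence ratio F max minus min over baseline F0; higher response in RGS4-induced cells means RGS4 inhibition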
M3R Ca ctr = carbachol calcium response in non-induced M3R cells, confirmation, counter-screen for RGS4 inhibitor project, cell-based, HEK293 M3R; carbachol calcium Fluo-4; submaximal (EC20) carbachol stimulus; buffer wells 0%, carbachol control wells 100%; actives 20% (n = 1,900); shares compounds with RGS4 block; activity (percent), % at 10 µM; call rule not given here;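 further: RGS4 induction absent so cells express M3R without RGS4; higher means more calcium signal and flags a non-specific hit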
M3R basal Ca ctr = second RGS4 inhibitor counter-screen in uninduced cells lacking carbachol | shares compounds with RGS4 block | HEK293 M3R/RGS4 non-induced, Fluo-4 calcium, no carbachol; normalised: buffer wells 0%, carbachol wells 100% | calcium response (agonist-mode artifact), % at 10 µM | actives 22% (n = 1,900) | AID 493001;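 active means duplicate-averaged calcium rise in uninduced cells above buffer wells' mean plus 5 SD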
MrgX1 ag confirm = MrgX1 receptor agonists, duplicate retest, confirmation, HEK293 cells, Fluo-4 calcium flux. shares compounds with MrgX1 ag. Fluo-4 calcium fluorescence, FDSS. activation, % at 10 µM. actives 78% (n = 600). AID 602412, 2012;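 active means calcium signal rise, corrected for plate position, at least 3 library SD high, with starting brightness within 5 such deviations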
MrgX1 PAM conf = MrgX1 positive allosteric modulators, duplicate retest, confirmation, HEK293 cells, Fluo-4 calcium flux. shares compounds with MrgX1 allo act. Fluo-4 calcium fluorescence, FDSS. activation (ratio percentage), % at 10 µM. actives 13% (n = 1,200). AID 602413, 2012;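 active means ratio at least 3 SD above the weak peptide control, stable starting fluorescence, no direct agonism earlier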;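 further: compound followed by low BAM8-22 agonist challenge near EC20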
HEK293 Ca flux = nonspecific calcium signal in parental HEK293, confirmation, counter-screen for MrgX1 antagonist project, parental HEK293 cells, Fluo-4 calcium flux. actives 2% (n = 4,000). shares compounds with MrgX1 antag. Fluo-4 calcium fluorescence, FDSS. fluorescence ratio F(max-min)/F0 at 10 µM;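 active means duplicate-averaged calcium fluorescence ratio at least three times the standard deviation of buffer wells, a nonspecific response in parental cells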
HEK293 Ca counter = calcium response in parental HEK293 cells, primary screen, counter-screen for MrgX1 allosteric activator project, cell-based, Fluo-4 calcium flux, duplicate; shares compounds with MrgX1 antag; Fluo-4 fluorescence ratio; active compounds read high; fluorescence ratio F(max-min)/F0 at 10 µM; actives 0.4% (n = 4,000); AID 624114, 2012;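 active means calcium fluorescence ratio, averaged over duplicates, at least 3 SD of the buffer-well ratio, meaning a nonspecific response in receptor-free cells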;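 further: untransfected parental HEK293 lacking MrgX1 used as counterscreen for MrgX1 allosteric activators; fluorescence change taken during the second addition on a kinetic imager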
HEK293 Ca cntr2 = calcium response in parental HEK293 cells, primary screen, counter-screen for MrgX1 agonist project, cell-based, Fluo-4 calcium flux, duplicate, agonist mode | shares compounds with MrgX1 antag | Fluo-4 calcium fluorescence (FDSS); active compounds read high | fluorescence ratio F(max-min)/F0 at 10 µM | actives 8.7% (n = 4,000);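 active means calcium fluorescence ratio at least three times the spread of buffer wells, meaning a non-specific response in parental cells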
A number is an active result; 0 = inactive; - = no result given. Rows were chosen to be rich in hits. Some 3.5% of all compounds tested hit in one or more screens of this group.

SMILES | MrgX1 antag | RGS4 pot | MrgX1 ag | MrgX1 allo act | RGS4 block | RGS4 inh valid | M3R Ca ctr | M3R basal Ca ctr | HEK293 Ca flux | HEK293 Ca counter | HEK293 Ca cntr2 | others
CCOC(=O)[C@@H]1[C@H]2COc3cc(OC)ccc3[C@@H]2N2C(=O)N(c3ccc(Cl)cc3)C(=O)[C@]12C | 0 | 0 | 0 | 0 | 0 | 0 | 0 | 0 | - | - | -
N#CC1(Nc2cccc(Br)c2)C(=O)Nc2ccccc21 (stereo not given) | 0 | 0 | 53.8 | 0 | 10.3 | 44.5% | 29.5% | 76.5% | 0 | 0 | 48.8 | MrgX1 ag confirm=194.8%
O=c1[nH]c2ccc([N+](=O)[O-])cc2nc1/C=C(\O)c1ccccc1 | 0 | 0 | 0 | 0 | 0 | - | - | - | - | - | -
O=C(NNC(=O)C1CCCCC1)c1cnccn1 | 0 | 0 | 0 | 0 | 0 | - | - | - | - | - | -
Clc1ccc(-c2csc(N/N=C/c3ccco3)n2)cc1 | 0 | 0 | 0 | 0 | 0 | - | - | - | - | - | -
COc1cc(C2C(C#N)=C(N)Oc3cc(N(C)C)ccc32)cc2c1OCO2 (stereo not given) | 0 | 0 | 93.6 | 0 | 0 | 0 | 0 | 108.5% | 0 | 0 | 86.4 | MrgX1 ag confirm=273.2%
Cc1ccc(-c2csc(NC(=O)CSc3nc4ccccc4[nH]3)n2)cc1 | - | 0 | - | - | 0 | - | 0 | 0 | - | - | -
COc1cccc(C(=O)O/N=C(\N)Cc2ccc(Cl)cc2)c1 | 0 | 0 | 0 | 0 | 8.75 | 7.5% | 0 | 0 | - | - | -
O=C(CCN1CCN(c2ccccc2F)CC1)c1ccc(Br)cc1 | 0 | 0 | 40 | 0 | 18.9 | 39.0% | 0 | 8.5% | 0 | 0 | 0 | MrgX1 ag confirm=0
Nc1ncnc2c1ncn2C1OC(CO)C(O)C1O (stereo not given) | 0 | 0 | 0 | 9.39 | 9.44 | 41.0% | 71.0% | 0 | 0 | 0 | 0 | MrgX1 PAM conf=0
CCOn1c(=O)c(-c2ccc(OC)c(OC)c2)[n+]([O-])c2ccccc21 | 0 | 0 | 0 | 0 | 0 | 0 | 0 | 0 | - | - | -
CCCCN(C)c1nc(-c2ccco2)c2c(c1C#N)CC(C)(C)OC2 | 0 | 0 | 28.3 | 0 | 7.17 | 0 | 0 | 34.5% | 0 | 0 | 0 | MrgX1 ag confirm=84.5%
CCOc1ccccc1NC(=O)CCCNC(=O)c1ccc(Cl)cc1 | 0 | 0 | 0 | 0 | 0 | - | - | - | - | - | -
N#Cc1c(-c2c(Cl)cccc2Cl)noc1/C=C/Nc1ccc(C(=O)O)cc1 | 0 | 0 | 0 | 11.5 | 5.44 | 18.0% | 0 | 0 | 0 | 0 | 0 | MrgX1 PAM conf=0
Cc1ccccc1Nc1nc(N)nc(-c2oc3ccccc3c2C)n1 | 0 | 0 | 0 | 47.2 | 5.98 | 27.0% | 41.5% | 0 | 0 | 0 | 0 | MrgX1 PAM conf=33.4%
Nc1ccc(CCNc2ncnc3c2ncn3[C@@H]2O[C@H](CO)[C@@H](O)[C@H]2O)cc1 | 0 | 0 | 0 | 0 | 0 | - | 0 | 0 | - | - | -
Cc1ccc(NC(=O)C2OCCc3ccccc32)cc1Cl (stereo not given) | 0 | 0 | 0 | 0 | 0 | - | - | - | - | - | -
Cc1ccc(NC(=O)NC(=O)CSc2nnc(-c3ccc(Cl)cc3Cl)n2N)c(C)c1 | 0 | 0 | 0 | 0 | 5.2 | 0 | 0 | 0 | - | - | -
O=C(CC(SCCO)c1ccc([N+](=O)[O-])cc1)c1ccco1 (stereo not given) | 0 | 0 | 0 | 0 | 5.44 | 11.0% | 0 | 0 | - | - | -
Cc1ccc(S(=O)(=O)CCC(=O)c2ccc(O)cc2O)cc1 | 0 | 0 | 30.1 | 0 | 24.5 | 62.0% | 46.0% | 0 | 0 | 0 | 0 | MrgX1 ag confirm=126.9%
C/C(=N\n1nnnc1Nc1ccccc1)c1ccc(N)cc1 | 0 | - | 0 | 0 | - | - | - | - | - | - | -
COc1ccccc1NC(=O)c1ccccc1C(=O)Nc1ccccc1OC | 0 | 0 | 0 | 0 | 0 | - | - | - | - | - | -
O=C(O)CCC(=O)Nc1sc2c(c1C(=O)Nc1ccccc1)CCCCC2 | 0 | 0 | 0 | 0 | 5.5 | 7.0% | 64% | 0 | - | - | -
Cc1cnnn1-c1ccc(C(=O)CCl)cc1 | 0 | 0 | 28.4 | 0 | 10.8 | 85.5% | 38.5% | 19.0% | 0 | 0 | 47.7 | MrgX1 ag confirm=252.4%
O=C1c2cccc3cc([N+](=O)[O-])cc(c23)C(=O)N1c1ccccc1O | 0 | 0 | 0 | 0 | 5.1 | 14% | 0 | 0 | - | - | -
CC(C)(O)C#Cc1ccc(CN2CCN(C3CCCCC3)C(CCO)C2)cc1 (stereo not given) | 0 | 0 | 0 | 0 | 0 | - | - | - | - | - | -
CCCN(CC(=O)Nc1ccc(C(N)=O)cc1)CC(=O)Nc1ccc(F)c(F)c1F | 0 | 0 | 0 | 0 | 0 | - | - | - | - | - | -
Cc1cc(C)c2nc(NNC(=O)c3ccc(S(=O)(=O)N4CCCC(C)C4)cc3)sc2c1 (stereo not given) | 0 | 0 | 0 | 0 | 0 | - | - | - | - | - | -
Cc1sc2nc(CN(Cc3cccs3)C(=O)NC3CCCCC3)[nH]c(=O)c2c1C | 0 | 0 | 0 | 0 | 0 | - | 0 | 0 | - | - | -
